From ChEMBL document CHEMBL1130208, “(1 alpha, 2 beta, 3 beta, 4 alpha)-1,2-bis[N-propyl-N-(4-phenoxybenzyl) amino]carbonyl]cyclobutane-3,4-dicarboxylic acid (A-87049): a novel potent squalene synthase inhibitor” (J Med Chem, 1997) come the findings set out here.

pIC50: −log10 of the molar value.

One experiment has as its target T1, Squalene synthase (Rattus norvegicus, UniProt Q02769).
T1 sequence (Q02769 whole entry): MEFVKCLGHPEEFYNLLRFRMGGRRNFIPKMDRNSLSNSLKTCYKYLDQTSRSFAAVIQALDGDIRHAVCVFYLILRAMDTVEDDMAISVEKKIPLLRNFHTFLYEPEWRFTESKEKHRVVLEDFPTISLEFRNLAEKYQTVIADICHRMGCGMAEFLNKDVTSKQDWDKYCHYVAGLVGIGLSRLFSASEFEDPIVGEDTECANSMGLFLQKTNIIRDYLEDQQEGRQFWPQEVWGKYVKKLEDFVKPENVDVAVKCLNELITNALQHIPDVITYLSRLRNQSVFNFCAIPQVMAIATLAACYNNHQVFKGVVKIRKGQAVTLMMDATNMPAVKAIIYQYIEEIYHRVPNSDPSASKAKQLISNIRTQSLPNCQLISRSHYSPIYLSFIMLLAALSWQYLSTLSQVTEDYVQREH
Briefly: In vitro inhibitory activity against Squalene Synthase. In short, it runs like this: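 Squalene synthase inhibition measured in a rat liver microsomal enzyme assay.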

For experiment [1], the system named is Monkey. Briefly: In vivo percent change of LDL cholesterol in monkeys at 20 mg/kg/day for 5 days dose. It is filed as functional, Cercopithecidae. A digest of the protocol:
(§1)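 Cynomolgus monkeys (n = 4) were given 20 mg/kg po daily for 5 days, and controls received vehicle with 0.2% methocel. Animals were fasted overnight before the last dose and bled from the femoral vein 2 h after dosing on day 5, before feeding. Plasma lipids are expressed as % change from pretreatment, with one-sample t-tests.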

For experiment [2], the system named is Monkey. The experiment is described as follows: In vivo percent change of HDL cholesterol in monkeys at 20 mg/kg/day for 5 days dose. The class given is functional, Cercopithecidae. In short, it runs like this:
as §1

For experiment [3], the system named is Monkey. The experiment is described as follows: In vivo percent change of total cholesterol in monkeys at 20 mg/kg/day for 5 days dose c. It is filed as functional, Cercopithecidae. In short, it runs like this: as §1
Experiment [4] deals with Monkey. The experiment is described as follows: In vivo percent change of total cholesterol in monkeys at 20 mg/kg/day for 5 days dose. The class given is functional, Cercopithecidae. A digest of the protocol:
as §1

The pIC50 is −log10 of the IC50, conventionally taken in molar units. For the compound `CN(Cc1cccc(Oc2ccccc2)c1)C(=O)[C@@H]1[C@H](C(=O)O)[C@@H](C(=O)O)[C@H]1C(=O)N(C)Cc1cccc(Oc2ccccc2)c1`, the pIC50 against Squalene synthase was 5.10.
For the compound `CCCN(Cc1ccc(Oc2ccccc2)cc1)C(=O)[C@@H]1[C@H](C(=O)O)[C@@H](C(=O)O)[C@H]1C(=O)N(CCC)Cc1ccc(Oc2ccccc2)cc1`, the Change in the experiment on Monkey [1] is on record as -36%; with Monkey [2] it was -4%; with Monkey [3], -12%.
As to `CC(C)N(Cc1ccc(Oc2ccccc2)cc1)C(=O)[C@@H]1[C@H](C(=O)O)[C@@H](C(=O)O)[C@H]1C(=O)N(Cc1ccc(Oc2ccccc2)cc1)C(C)C`, the pIC50 against Squalene synthase was 6.85.
For the compound `CN(Cc1ccc(OCc2ccccc2)cc1)C(=O)[C@@H]1[C@H](C(=O)O)[C@@H](C(=O)O)[C@H]1C(=O)N(C)Cc1ccc(OCc2ccccc2)cc1`, at Squalene synthase, the negative-log IC50 (pIC50) was 5.00.
In the case of `CC[C@H](C)C(=O)O[C@H]1C[C@@H](C)C=C2C=C[C@H](C)[C@H](CC[C@@H]3C[C@@H](O)CC(=O)O3)[C@H]21` [LOVASTATIN], the values for the Change in the experiment on Monkey [1], with Monkey [2] and with Monkey [4] were -21%, -12% and -19%, respectively.
